The test system of one test is NCI-H1975. Put plainly: Cytotoxicity against human NCI-H1975 cells assessed as cell growth inhibition after 72 hrs by CCK-8 assay. To be noted: NCI-H1975, 72 h. It is filed as functional. An outline of the steps:
(§1)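 HeLa, MCF7, H1975, U937 and MDA-MB-231 kept in RPMI or DMEM with 10% FBS and 1% pen/strep at 37 °C, 5% CO2. Seeded at 400-800 cells/well in 384-well format, exposed to a concentration series or solvent control for 72 h. CCK-8 added, absorbance read at 450 nm, IC50 fitted from dose-response curves.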
Background: Tetrazolium dyes change colour on reduction, which living cells bring about.

For a further test, the system named is MDA-MB-231. Put plainly: Cytotoxicity against human MDA-MB-231 cells assessed as cell growth inhibition after 72 hrs by CCK-8 assay. The test is classed as functional. As to conditions: MDA-MB-231, 72 h. An outline of the steps:
as §1

Another test deals with MCF7. Put plainly: Cytotoxicity against human MCF7 cells assessed as cell growth inhibition after 72 hrs by CCK-8 assay. It is filed as functional. To be noted: MCF7, 72 h. An outline of the steps:
as §1

Another test has as its system HeLa. Put plainly: Cytotoxicity against human HeLa cells assessed as cell growth inhibition after 72 hrs by CCK-8 assay. It is filed as functional. An outline of the steps:
as §1

In the next test the test system is U-937. Put plainly: Cytotoxicity against human U937 cells assessed as cell growth inhibition after 72 hrs by CCK-8 assay. It is filed as functional. As to conditions: U-937, 72 h. An outline of the steps:
as §1

Test [1] has as its target Nicotinamide phosphoribosyltransferase (Homo sapiens, UniProt P43490). Put plainly: Inhibition of recombinant NAMPT (unknown origin) using nicotinamide as substrate measured every 5 mins for 30 mins in presence of recombinant NMNAT1.

The structures appear in SMILES notation.

Sequence of Nicotinamide phosphoribosyltransferase (P43490 whole entry): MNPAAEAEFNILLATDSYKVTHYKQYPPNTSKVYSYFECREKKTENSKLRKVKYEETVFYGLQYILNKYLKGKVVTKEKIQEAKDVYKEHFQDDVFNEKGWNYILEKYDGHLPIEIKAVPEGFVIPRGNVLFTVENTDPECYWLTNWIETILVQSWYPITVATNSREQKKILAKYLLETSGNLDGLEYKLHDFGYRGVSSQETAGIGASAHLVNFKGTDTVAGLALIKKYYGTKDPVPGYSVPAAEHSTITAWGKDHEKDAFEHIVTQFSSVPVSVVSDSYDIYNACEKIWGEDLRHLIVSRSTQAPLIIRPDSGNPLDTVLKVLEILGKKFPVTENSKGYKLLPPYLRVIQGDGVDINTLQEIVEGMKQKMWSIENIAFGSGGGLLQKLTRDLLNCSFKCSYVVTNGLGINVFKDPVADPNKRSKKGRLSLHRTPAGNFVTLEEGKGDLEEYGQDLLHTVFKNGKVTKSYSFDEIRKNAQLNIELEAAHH

For the molecule `CCN(CCc1c[nH]c2ccccc12)Cc1ccc(CCCNC(=O)/C=C/c2cccnc2)cc1`, the GI50 in the test with NCI-H1975 is 314 nM; in the test on MDA-MB-231, 76.4 nM; in the test with MCF7, 41 nM; in the test with HeLa it was 200 nM; in the test on U-937, 48.3 nM. In addition, the IC50 in test [1] is 873 nM.
Turning to `CC(C)N(Cc1ccccc1)Cc1ccc(CCCCCNC(=O)/C=C/c2cccnc2)cc1`, the GI50 with NCI-H1975 was found to be 49 nM; in the test with MDA-MB-231, 12.6 nM; in the test on MCF7, 6.37 nM; in the test on HeLa it was 40.1 nM; in the test with U-937, 11.1 nM. Also, in test [1], the 50% inhibitory concentration (IC50) was 82.5 nM.
As to `CC(C)N(CCc1c[nH]c2ccccc12)Cc1ccc(CCCCCCCNC(=O)/C=C/c2cccnc2)cc1`, the concentration for 50% growth inhibition (GI50) with NCI-H1975 worked out at 4.2 nM; in the test on MDA-MB-231, 0.84 nM; with MCF7, 0.74 nM; in the test on HeLa it was 2.64 nM; with U-937, 0.75 nM. Also, in test [1], the IC50 came out at 52.7 nM.
Consider `CC(C)N(CCc1ccc(C(F)(F)F)cc1)Cc1ccc(CCCCCNC(=O)/C=C/c2cccnc2)cc1`, for which the GI50 worked out at 9.54 nM in the test with NCI-H1975; 2.4 nM with MDA-MB-231; 1.6 nM in the test with MCF7; 8.98 nM with HeLa; 1.57 nM in the test on U-937. In addition, the IC50 in test [1] came to 362 nM.
`Cc1ccc(CCN(Cc2ccc(CCCCCNC(=O)/C=C/c3cccnc3)cc2)C(C)C)cc1`: the 50% growth inhibitory concentration (GI50) in the test on NCI-H1975 stood at 39.2 nM; in the test on MDA-MB-231 it was 7.19 nM; with MCF7, 5.53 nM; in the test with HeLa, 26.6 nM; with U-937, 8.73 nM. In addition, the IC50 in test [1] came out at 99.6 nM.
With `CC(C)N(CCc1c[nH]c2ccccc12)Cc1ccc(CCCCCNC(=O)/C=C/c2cccnc2)cc1`, the GI50 was 4.2 nM in the test with NCI-H1975; 0.89 nM in the test with MDA-MB-231; 0.63 nM in the test with MCF7; 3.23 nM with HeLa; 0.61 nM with U-937. Besides, the IC50 in test [1] came out at 66.9 nM.
For the molecule `O=C(/C=C/c1cccnc1)NCCCc1ccc(CN(CCc2c[nH]c3ccccc23)Cc2ccccc2)cc1`, the GI50 with NCI-H1975 came to 514 nM; in the test on MDA-MB-231, 269 nM; in the test on MCF7, 101 nM; in the test on HeLa, 379 nM; in the test with U-937, 85.2 nM. Besides, the IC50 in test [1] amounted to 1000 nM.
With `CC(C)N(CCc1c[nH]c2ccccc12)Cc1ccc(CCCNC(=O)/C=C/c2cccnc2)cc1`, the GI50 in the test on NCI-H1975 amounted to 79.7 nM; in the test on MDA-MB-231, 30.5 nM; in the test on MCF7, 22.4 nM; in the test on HeLa, 90.7 nM; with U-937, 24.2 nM. Further, the IC50 in test [1] came to 702 nM.
As to `CN(CCc1c[nH]c2ccccc12)Cc1ccc(CCCNC(=O)/C=C/c2cccnc2)cc1`, the GI50 in the test on NCI-H1975 is 224 nM; in the test on MDA-MB-231, 84.7 nM; in the test on MCF7 it was 75.4 nM; in the test on HeLa, 250 nM; in the test with U-937, 69.1 nM. Further, the IC50 in test [1] was found to be 780 nM.
In the case of `CC(C)N(CCc1ccccc1)Cc1ccc(CCCCCNC(=O)/C=C/c2cccnc2)cc1`, the GI50 is 61.3 nM with NCI-H1975; 10.1 nM in the test with MDA-MB-231; 7.18 nM in the test with MCF7; 19.6 nM with HeLa; 6.21 nM in the test on U-937. Also, the IC50 in test [1] stood at 285 nM.
Turning to `CC(C)N(CCc1cccc(C(F)(F)F)c1)Cc1ccc(CCCCCNC(=O)/C=C/c2cccnc2)cc1`, the GI50 with NCI-H1975 came to 26.2 nM; in the test on MDA-MB-231, 6.92 nM; with MCF7 it was 2.41 nM; with HeLa it was 15.2 nM; in the test with U-937 it was 5.1 nM. In addition, the IC50 in test [1] was 381 nM.
With `COc1ccc(CCN(Cc2ccc(CCCCCNC(=O)/C=C/c3cccnc3)cc2)C(C)C)cc1`, the GI50 with NCI-H1975 is 9.87 nM; with MDA-MB-231, 2.86 nM; in the test on MCF7, 1.38 nM; in the test on HeLa, 6.95 nM; in the test with U-937, 2.12 nM. For the same molecule, the IC50 in test [1] was found to be 54.8 nM.
Consider `CC(C)N(CCc1ccc(F)cc1)Cc1ccc(CCCCCNC(=O)/C=C/c2cccnc2)cc1`, for which the GI50 in the test with NCI-H1975 amounted to 34.1 nM; in the test with MDA-MB-231, 13.6 nM; in the test on MCF7 it was 7.37 nM; in the test on HeLa, 20.9 nM; in the test with U-937, 7.67 nM. Further, the IC50 in test [1] was determined as 149 nM.
On to `CC(C)(C)OC(=O)N(CCc1c[nH]c2ccccc12)Cc1ccc(CCCNC(=O)/C=C/c2cccnc2)cc1`, for which the GI50 in the test on NCI-H1975 stood at 399 nM; in the test on MDA-MB-231, 123 nM; in the test with MCF7, 85.5 nM; in the test with HeLa, 288 nM; in the test with U-937, 54.3 nM. Besides, the IC50 in test [1] turned out to be 715 nM.
On to `CCCN(CCc1c[nH]c2ccccc12)Cc1ccc(CCCNC(=O)/C=C/c2cccnc2)cc1`, for which the GI50 with NCI-H1975 turned out to be 109 nM; in the test on MDA-MB-231 it was 36 nM; with MCF7, 23.8 nM; with HeLa, 55.7 nM; in the test with U-937, 28.1 nM. Besides, in test [1], the IC50 was 544 nM.
Consider `CC(C)N(CCc1ccsc1)Cc1ccc(CCCCCNC(=O)/C=C/c2cccnc2)cc1`, for which the GI50 in the test on NCI-H1975 was determined as 71.8 nM; in the test with MDA-MB-231 it was 23.6 nM; with MCF7, 8.47 nM; in the test with HeLa, 43.7 nM; in the test on U-937, 14.8 nM. The IC50 in test [1] was found to be 195 nM.
On to `O=C(/C=C/c1cccnc1)NCCCc1ccc(CN(CCO)CCc2c[nH]c3ccccc23)cc1`, for which the GI50 amounted to 107 nM with NCI-H1975; 31.4 nM in the test with MDA-MB-231; 18.1 nM in the test with MCF7; 69.4 nM in the test on HeLa; 18.3 nM with U-937. For the same molecule, the IC50 in test [1] was found to be 181 nM.
`Cc1[nH]c2ccccc2c1CCN(Cc1ccc(CCCCCNC(=O)/C=C/c2cccnc2)cc1)C(C)C`: the GI50 with NCI-H1975 is 13.3 nM; in the test on MDA-MB-231, 3.03 nM; in the test on MCF7, 1.67 nM; in the test on HeLa it was 7.93 nM; in the test on U-937, 1.58 nM. Also, the IC50 in test [1] is 120 nM.
Take `CC(C)N(CCc1c[nH]c2ccccc12)Cc1ccc(CNC(=O)/C=C/c2cccnc2)cc1`: the GI50 amounted to 335 nM in the test with NCI-H1975; 134 nM in the test with MDA-MB-231; 75.1 nM in the test on MCF7; 173 nM in the test with HeLa; 77.9 nM with U-937. Besides, the IC50 in test [1] was determined as 213 nM.
As to `O=C(/C=C/c1cccnc1)NCCCc1ccc(CNCCc2c[nH]c3ccccc23)cc1`, the GI50 in the test on NCI-H1975 was 963 nM; in the test on MDA-MB-231, 358 nM; with MCF7, 86.9 nM; in the test on HeLa it was 405 nM; in the test on U-937, 187 nM. Further, the IC50 in test [1] was found to be 1410 nM.
As to `O=C(/C=C/c1cccnc1)NCCCCC1CCN(C(=O)c2ccccc2)CC1` [DAPORINAD], the GI50 with NCI-H1975 is 3.95 nM; in the test with MDA-MB-231 it was 0.78 nM; in the test with MCF7, 0.29 nM; with HeLa, 1.34 nM; in the test with U-937, 0.36 nM.
Turning to `CC(=O)O[C@H]1C(=O)[C@@]2(C)[C@H]([C@H](OC(=O)c3ccccc3)[C@]3(O)C[C@H](OC(=O)[C@H](O)[C@@H](NC(=O)c4ccccc4)c4ccccc4)C(C)=C1C3(C)C)[C@]1(OC(C)=O)CO[C@@H]1C[C@@H]2O` [PACLITAXEL], the GI50 in the test on NCI-H1975 was 5.77 nM; with MDA-MB-231 it was 8.67 nM; with MCF7, 4.38 nM; with HeLa it was 2.34 nM; in the test on U-937, 2.12 nM.

As usually defined, the GI50 is the concentration that inhibits growth by half. Broadly, the IC50 is the concentration that inhibits the measured activity by half.

These data come from ChEMBL document CHEMBL4425104, “Structure-Based Design of Potent Nicotinamide Phosphoribosyltransferase Inhibitors with Promising in Vitro and in Vivo Antitumor Activities” (J Med Chem, 2016).
